Active and inactive are the calls of the source. No cut-off for these calls is given here.
Experiments:
[1] = test system: Rattus norvegicus; experiment: Central serotonin receptor stimulating activity in Sprague-Dawley rat assessed as reduction in 5-HTP accumulation in limbic region of brain at 2 umol/kg, sc by spectrophotometric method; format: functional, organism-based; details: Limbic system
Procedure, shortened: (§1)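 Male Sprague-Dawley rats (200-350 g), reserpinized. Compounds dissolved in saline immediately before use, neutral pH, 10 mL/kg, given sc over a dose range. Aromatic-L-amino-acid decarboxylase inhibited (100 mg/kg). Dopa and 5-HTP accumulation measured spectrophotometrically in striatum, limbic forebrain and remaining hemispheral portions. ED50 = dose giving 50% of maximal reduction versus control portions, estimated from dose-response curves. Experiments run 9–12 a.m.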

[2] = test system: Rattus norvegicus; experiment: Central noradrenaline receptor stimulating activity in Sprague-Dawley rat assessed as reduction in DOPA accumulation in hemispheral portion of cerebrum at 2 umol/kg, sc by spectrophotometric method; format: functional, organism-based; procedure, shortened: as §1
[3] = test system: Rattus norvegicus; experiment: Central dopamine receptor stimulating activity in Sprague-Dawley rat assessed as reduction in DOPA accumulation in striatum of brain at 2 umol/kg, sc by spectrophotometric method; format: functional; procedure, shortened: as §1
[4] = test system: Rattus norvegicus; experiment: Toxicity in sc dosed Sprague-Dawley rat assessed as gross behaviour at ED50; format: organism-based; details: in vivo
[5] = test system: Rattus norvegicus; experiment: Central serotonin receptor stimulating activity in Sprague-Dawley rat assessed as reduction in 5-HTP accumulation in hemispheral portion of cerebrum at 2 umol/kg, sc by spectrophotometric method; format: functional, organism-based; procedure, shortened: as §1
[6] = test system: Rattus norvegicus; experiment: Central serotonin receptor stimulating activity in Sprague-Dawley rat assessed as reduction in 5-HTP accumulation in striatum of brain at 2 umol/kg, sc by spectrophotometric method; format: functional, organism-based; procedure, shortened: as §1
[7] = test system: Rattus norvegicus; experiment: Central dopamine receptor stimulating activity in Sprague-Dawley rat assessed as reduction in DOPA accumulation in limbic region of brain at 2 umol/kg, sc by spectrophotometric method; format: functional; details: Limbic system; procedure, shortened: as §1
[8] = test system: Rattus norvegicus; experiment: Central dopamine receptor stimulating activity in reserpenized Sprague-Dawley rat assessed as duration of action of motor activity at 2 umol/kg, sc measured 6 hrs post-reserpine challenge by motility meter analysis; format: functional
Procedure, shortened: (§2)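 Male Sprague-Dawley rats (200-350 g) given reserpine 10 mg/kg ip 6 h before testing. Drug in saline, 2 µmol/kg sc in the neck. Rats then placed singly in photocell motility meters. Counts recorded per 5-min period until effect ceased (<10 counts/5 min), giving duration and AUC. Means of four to six recordings. Testing 1–6 p.m.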

[9] = test system: Rattus norvegicus; experiment: Central dopamine receptor stimulating activity in reserpenized Sprague-Dawley rat assessed as duration of action of motor activity at 20 umol/kg, po administered via stomach tube measured 6 hrs post-reserpine challenge by motility meter analysis; format: functional
Procedure, shortened: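 Male Sprague-Dawley rats (200-350 g) given reserpine 10 mg/kg ip 6 h before testing. Drug in saline, 20 µmol/kg po by stomach tube. Rats then placed singly in photocell motility meters. Counts recorded per 5-min period until effect ceased (<10 counts/5 min) to give duration of action. Testing 1–6 p.m.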

[10] = test system: Rattus norvegicus; experiment: Central dopamine receptor stimulating activity in reserpenized Sprague-Dawley rat assessed as latency period of motor activity at 2 umol/kg, sc measured 6 hrs post-reserpine challenge by motility meter analysis; format: functional; procedure, shortened: as §2

## Br.CCCCCN(C)C1CCc2c(O)cccc2C1 (stereo not given)
[1]
  Activity: inactive
[2]
  Activity: inactive
[3]
  ED50: 0.28 µmol/kg
[4]
  Activity: Non-toxic
[5]
  Activity: inactive
[6]
  Activity: inactive
[7]
  ED50: 0.37 µmol/kg

## Br.CCCN(CC)C1CCc2c(O)cccc2C1 (stereo not given)
[8]
  Time: 82 min
[1]
  Activity: inactive
[2]
  Activity: inactive
[3]
  ED50: 0.017 µmol/kg
[9]
  Time: 40 min
[4]
  Activity: Non-toxic
[10]
  Time: 0 min
[5]
  Activity: inactive
[6]
  Activity: inactive
[7]
  ED50: 0.024 µmol/kg

## Br.CCCN(CCC)C1CCc2c(ccc(O)c2O)C1 (stereo not given)
[8]
  Time: 193 min
[1]
  Activity: inactive
[2]
  Activity: inactive
[3]
  ED50: 0.007 µmol/kg
[4]
  Activity: Non-toxic
[10]
  Time: 0 min
[5]
  Activity: inactive
[6]
  Activity: inactive
[7]
  ED50: 0.007 µmol/kg

## CCCNC1CCc2c(cccc2OC)C1.Cl (stereo not given)
[1]
  Activity: inactive
[2]
  Activity: inactive
[3]
  ED50: 0.43 µmol/kg
[4]
  Activity: Non-toxic
[5]
  Activity: inactive
[6]
  Activity: inactive
[7]
  ED50: 0.37 µmol/kg

## CCCN(CCc1ccccc1)C1CCc2c(O)cccc2C1.Cl (stereo not given)
[8]
  Time: 53 min
[1]
  Activity: inactive
[2]
  Activity: inactive
[3]
  ED50: 0.017 µmol/kg
[4]
  Activity: Non-toxic
[10]
  Time: 0 min
[5]
  Activity: inactive
[6]
  Activity: inactive
[7]
  ED50: 0.022 µmol/kg

## Br.CN(C)C1CCc2c(O)cccc2C1 (stereo not given)
[1]
  Activity: inactive
[2]
  Activity: inactive
[3]
  ED50: 0.19 µmol/kg
[4]
  Activity: Non-toxic
[5]
  Activity: inactive
[6]
  Activity: inactive
[7]
  ED50: 0.39 µmol/kg

## Br.CCCN(C(C)C)C1CCc2c(O)cccc2C1 (stereo not given)
[8]
  Time: 55 min
[1]
  Activity: inactive
[2]
  Activity: inactive
[3]
  ED50: 0.087 µmol/kg
[4]
  Activity: Non-toxic
[10]
  Time: 4 min
[5]
  Activity: inactive
[6]
  Activity: inactive
[7]
  ED50: 0.07 µmol/kg

## Br.CNC1CCc2c(O)cccc2C1 (stereo not given)
[1]
  Activity: inactive
[2]
  Activity: inactive
[3]
  ED50: 1.2 µmol/kg
[4]
  Activity: Non-toxic
[5]
  Activity: inactive
[6]
  Activity: inactive
[7]
  ED50: 1.1 µmol/kg

## Br.CCCNC1CCc2c(O)cccc2C1 (stereo not given)
[8]
  Time: 45 min
[1]
  Activity: inactive
[2]
  Activity: inactive
[3]
  ED50: 0.046 µmol/kg
[4]
  Activity: Non-toxic
[10]
  Time: 0 min
[5]
  Activity: inactive
[6]
  Activity: inactive
[7]
  ED50: 0.04 µmol/kg

## CCCCCN(CCC)C1CCc2c(cccc2OC)C1.O=C(O)C(=O)O (stereo not given)
[8]
  Time: 93 min
[1]
  Activity: inactive
[2]
  Activity: inactive
[3]
  ED50: 0.101 µmol/kg
[4]
  Activity: Non-toxic
[10]
  Time: 15 min
[5]
  Activity: inactive
[6]
  Activity: inactive
[7]
  ED50: 0.092 µmol/kg

## Br.CCCCN(CC)C1CCc2c(O)cccc2C1 (stereo not given)
[8]
  Time: 118 min
[1]
  Activity: inactive
[2]
  Activity: inactive
[3]
  ED50: 0.035 µmol/kg
[9]
  Time: 63 min
[4]
  Activity: Non-toxic
[10]
  Time: 0 min
[5]
  Activity: inactive
[6]
  Activity: inactive
[7]
  ED50: 0.03 µmol/kg

## Br.CCN(C)C1CCc2c(O)cccc2C1 (stereo not given)
[8]
  Time: 31 min
[1]
  Activity: inactive
[2]
  Activity: inactive
[3]
  ED50: 0.053 µmol/kg
[4]
  Activity: Non-toxic
[10]
  Time: 3 min
[5]
  Activity: inactive
[6]
  Activity: inactive
[7]
  ED50: 0.074 µmol/kg

## Br.CCNC1CCc2c(O)cccc2C1 (stereo not given)
[8]
  Time: 50 min
[1]
  Activity: inactive
[2]
  Activity: inactive
[3]
  ED50: 0.066 µmol/kg
[4]
  Activity: Non-toxic
[10]
  Time: 3 min
[5]
  Activity: inactive
[6]
  Activity: inactive
[7]
  ED50: 0.072 µmol/kg

## Br.CCCCN(CCC)C1CCc2c(O)cccc2C1 (stereo not given)
[8]
  Time: 158 min
[1]
  Activity: inactive
[2]
  Activity: inactive
[3]
  ED50: 0.014 µmol/kg
[9]
  Time: 117 min
[4]
  Activity: Non-toxic
[10]
  Time: 0 min
[5]
  Activity: inactive
[6]
  Activity: inactive
[7]
  ED50: 0.011 µmol/kg

## Br.CCCN(C)C1CCc2c(O)cccc2C1 (stereo not given)
[8]
  Time: 73 min
[1]
  Activity: inactive
[2]
  Activity: inactive
[3]
  ED50: 0.029 µmol/kg
[4]
  Activity: Non-toxic
[10]
  Time: 0 min
[5]
  Activity: inactive
[6]
  Activity: inactive
[7]
  ED50: 0.023 µmol/kg

## CCCCN(CC)C1CCc2c(cccc2OC)C1.Cl (stereo not given)
[8]
  Time: 140 min
[1]
  Activity: inactive
[2]
  Activity: inactive
[3]
  ED50: 0.079 µmol/kg
[4]
  Activity: Non-toxic
[10]
  Time: 16 min
[5]
  Activity: inactive
[6]
  Activity: inactive
[7]
  ED50: 0.068 µmol/kg

## Br.CCCCN(CCCC)C1CCc2c(O)cccc2C1 (stereo not given)
[1]
  Activity: inactive
[2]
  Activity: inactive
[3]
  ED50: 2.7 µmol/kg
[4]
  Activity: Non-toxic
[5]
  Activity: inactive
[6]
  Activity: inactive
[7]
  ED50: 2.9 µmol/kg

## CCCCCN(CCC)C1CCc2c(O)cccc2C1.Cl (stereo not given)
[8]
  Time: 75 min
[1]
  Activity: inactive
[2]
  Activity: inactive
[3]
  ED50: 0.019 µmol/kg
[4]
  Activity: Non-toxic
[10]
  Time: 0 min
[5]
  Activity: inactive
[6]
  Activity: inactive
[7]
  ED50: 0.01 µmol/kg

## CCCN(CCc1ccccc1)C1CCc2c(cccc2OC)C1.Cl (stereo not given)
[1]
  Activity: inactive
[2]
  Activity: inactive
[3]
  ED50: 0.24 µmol/kg
[4]
  Activity: Non-toxic
[5]
  Activity: inactive
[6]
  Activity: inactive
[7]
  ED50: 0.29 µmol/kg

## CCCN(C)C1CCc2c(cccc2OC)C1.Cl (stereo not given)
[8]
  Time: 69 min
[1]
  Activity: inactive
[2]
  Activity: inactive
[3]
  ED50: 0.096 µmol/kg
[4]
  Activity: Non-toxic
[10]
  Time: 15 min
[5]
  Activity: inactive
[6]
  Activity: inactive
[7]
  ED50: 0.12 µmol/kg

## CCCN(CCC)C1CCc2c(ccc(OC)c2OC)C1.Cl (stereo not given)
[1]
  Activity: inactive
[2]
  Activity: inactive
[3]
  ED50: 0.058 µmol/kg
[4]
  Activity: Non-toxic
[5]
  Activity: inactive
[6]
  Activity: inactive
[7]
  ED50: 0.057 µmol/kg

## CN1CCc2cccc3c2[C@H]1Cc1ccc(O)c(O)c1-3 [APOMORPHINE]
[8]
  Time: 60 min
[3]
  ED50: 0.22 µmol/kg
[9]
  Time: 33 min
[10]
  Time: 0 min
[7]
  ED50: 0.19 µmol/kg

## CCCN(CCC)C1CCc2c(cccc2OC)C1.Cl (stereo not given)
[8]
  Time: 122 min
[1]
  Activity: inactive
[2]
  Activity: inactive
[3]
  ED50: 0.018 µmol/kg
[4]
  Activity: Non-toxic
[10]
  Time: 15 min
[5]
  Activity: inactive
[6]
  Activity: inactive
[7]
  ED50: 0.013 µmol/kg

## CCCN(CC(C)(C)C)C1CCc2c(O)cccc2C1.Cl (stereo not given)
[8]
  Time: 68 min
[1]
  Activity: inactive
[2]
  Activity: inactive
[3]
  ED50: 0.12 µmol/kg
[4]
  Activity: Non-toxic
[10]
  Time: 9 min
[5]
  Activity: inactive
[6]
  Activity: inactive
[7]
  ED50: 0.2 µmol/kg

## CCCN(CC)C1CCc2c(cccc2OC)C1.Cl (stereo not given)
[8]
  Time: 96 min
[1]
  Activity: inactive
[2]
  Activity: inactive
[3]
  ED50: 0.062 µmol/kg
[4]
  Activity: Non-toxic
[10]
  Time: 13 min
[5]
  Activity: inactive
[6]
  Activity: inactive
[7]
  ED50: 0.065 µmol/kg

## Br.CCN(CC)C1CCc2c(O)cccc2C1 (stereo not given)
[8]
  Time: 54 min
[1]
  Activity: inactive
[2]
  Activity: inactive
[3]
  ED50: 0.071 µmol/kg
[4]
  Activity: Non-toxic
[10]
  Time: 0 min
[5]
  Activity: inactive
[6]
  Activity: inactive
[7]
  ED50: 0.077 µmol/kg

## CCCCN(CCC)C1CCc2c(cccc2OC)C1.Cl (stereo not given)
[8]
  Time: 106 min
[1]
  Activity: inactive
[2]
  Activity: inactive
[3]
  ED50: 0.036 µmol/kg
[4]
  Activity: Non-toxic
[10]
  Time: 14 min
[5]
  Activity: inactive
[6]
  Activity: inactive
[7]
  ED50: 0.04 µmol/kg

## CCCN(CC(C)(C)C)C1CCc2c(cccc2OC)C1.Cl (stereo not given)
[1]
  Activity: inactive
[2]
  Activity: inactive
[3]
  ED50: 0.19 µmol/kg
[4]
  Activity: Non-toxic
[5]
  Activity: inactive
[6]
  Activity: inactive
[7]
  ED50: 0.19 µmol/kg

From ChEMBL document CHEMBL3227985, “N-Alkylated 2-aminotetralins: central dopamine-receptor stimulating activity” (J Med Chem, 1979)
